Assay results from ChEMBL document CHEMBL1649247, “Fluoroquinolone resistance in Mycobacterium tuberculosis and mutations in gyrA and gyrB” (2009).
Converted amounts (≈) assume the structure as drawn. The source made the active and inactive calls. The rule behind the calls is not given here.

What was measured:
[1] = test system: Mycobacterium tuberculosis; assay: Antimycobacterial activity against multidrug-resistant Mycobacterium tuberculosis 08-0794 harboring gyrA Thr80Ala mutant gene by resazurin microtiter assay; type: functional
Procedure, shortened: (§1)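 MIC was read by resazurin microtiter assay against ofloxacin, moxifloxacin and gatifloxacin. Isolates were used as fresh Löwenstein-Jensen subcultures kept at 37°C for no longer than 4 weeks.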

[2] = test system: Mycobacterium tuberculosis; assay: Antimycobacterial activity against multidrug-resistant Mycobacterium tuberculosis 08-0746 assessed as microbial susceptibility by agar proportion method; type: functional, organism-based
Procedure, shortened: (§2)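 Clinical isolates freshly subcultured on Löwenstein-Jensen medium at 37°C for no more than 4 weeks. Susceptibility by standard proportion method on 7H11 agar at breakpoints of 2 mg/liter ofloxacin and 0.5 mg/liter moxifloxacin and gatifloxacin. Drug stocks 1 mg/ml in 0.1 N NaOH, filter sterilized, held at −20°C under 2 months. Isolates scored susceptible or resistant.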

[3] = test system: Mycobacterium tuberculosis; assay: Antimycobacterial activity against Mycobacterium tuberculosis 00-0715 harboring gyrA Ala90Val mutant gene assessed as microbial susceptibility by agar proportion method; type: functional, organism-based
Procedure, shortened: (§3)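 Clinical isolates freshly subcultured on Löwenstein-Jensen medium, held at 37°C no longer than 4 weeks. Fluoroquinolone stocks 1 mg/ml in 0.1 N NaOH, filter sterilized, kept at −20°C under 2 months. Standard proportion method on 7H11 agar; breakpoints 2 mg/liter ofloxacin, 0.5 mg/liter moxifloxacin and gatifloxacin; scored susceptible or resistant.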

[4] = test system: Mycobacterium tuberculosis; assay: Antimycobacterial activity against multidrug-resistant Mycobacterium tuberculosis 08-0810 harboring gyrA Asp94Tyr mutant gene assessed as microbial susceptibility by agar proportion method; type: functional, organism-based; procedure, shortened: as §2
[5] = test system: Mycobacterium tuberculosis; assay: Antimycobacterial activity against multidrug-resistant Mycobacterium tuberculosis 08-0777 by resazurin microtiter assay; type: functional; procedure, shortened: as §1
[6] = test system: Mycobacterium tuberculosis; assay: Antimycobacterial activity against Mycobacterium tuberculosis 08-0769 harboring gyrA putative promoter mutant gene by resazurin microtiter assay; type: functional
Procedure, shortened: (§4)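 Isolates taken from fresh Löwenstein-Jensen subcultures grown at 37°C for at most 4 weeks. Drug stocks 1 mg/ml in 0.1 N NaOH, filter sterilized, stored at −20°C less than 2 months. MIC read by resazurin microtiter assay following a previously described protocol.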

[7] = test system: Mycobacterium tuberculosis; assay: Antimycobacterial activity against multidrug-resistant Mycobacterium tuberculosis 01-0930 harboring gyrA Ala90Val mutant gene assessed as microbial susceptibility by agar proportion method; type: functional, organism-based; procedure, shortened: as §3
[8] = test system: Mycobacterium tuberculosis; assay: Antimycobacterial activity against multidrug-resistant Mycobacterium tuberculosis 03-0738 harboring gyrA Ala90Val mutant gene by resazurin microtiter assay; type: functional; procedure, shortened: as §1
[9] = test system: Mycobacterium tuberculosis; assay: Antimycobacterial activity against multidrug-resistant Mycobacterium tuberculosis 08-0785 harboring gyrA Ala90Val mutant gene by resazurin microtiter assay; type: functional; procedure, shortened: as §1
[10] = test system: Mycobacterium tuberculosis; assay: Antimycobacterial activity against multidrug-resistant Mycobacterium tuberculosis 01-1647 harboring gyrA Ala90Val mutant gene assessed as microbial susceptibility by agar proportion method; type: functional, organism-based; procedure, shortened: as §3
[11] = test system: Mycobacterium tuberculosis; assay: Antimycobacterial activity against multidrug-resistant Mycobacterium tuberculosis 08-0777 assessed as microbial susceptibility by agar proportion method; type: functional, organism-based; procedure, shortened: as §2
[12] = test system: Mycobacterium tuberculosis; assay: Antimycobacterial activity against multidrug-resistant Mycobacterium tuberculosis 02-2934 harboring gyrA Ala90Val mutant gene assessed as microbial susceptibility by agar proportion method; type: functional, organism-based; procedure, shortened: as §3
[13] = test system: Mycobacterium tuberculosis; assay: Antimycobacterial activity against multidrug-resistant Mycobacterium tuberculosis 03-0738 harboring gyrA Ala90Val mutant gene assessed as microbial susceptibility by agar proportion method; type: functional, organism-based; procedure, shortened: as §2
[14] = test system: Mycobacterium tuberculosis; assay: Antimycobacterial activity against multidrug-resistant Mycobacterium tuberculosis 02-1234 harboring gyrA Asn533Thr gyrB mutant gene assessed as microbial susceptibility by agar proportion method; type: functional, organism-based; procedure, shortened: as §3
[15] = test system: Mycobacterium tuberculosis; assay: Antimycobacterial activity against multidrug-resistant Mycobacterium tuberculosis 02-0319 harboring gyrA Asp94Ala mutant gene by resazurin microtiter assay; type: functional; procedure, shortened: as §4
[16] = test system: Mycobacterium tuberculosis; assay: Antimycobacterial activity against multidrug-resistant Mycobacterium tuberculosis 01-0172 harboring gyrA Asp94Ala mutant gene assessed as microbial susceptibility by agar proportion method; type: functional, organism-based; procedure, shortened: as §3
[17] = test system: Mycobacterium tuberculosis; assay: Antimycobacterial activity against multidrug-resistant Mycobacterium tuberculosis 08-0779 by resazurin microtiter assay; type: functional; procedure, shortened: as §1
[18] = test system: Mycobacterium tuberculosis; assay: Antimycobacterial activity against Mycobacterium tuberculosis 08-0787 harboring gyrA Asp94His mutant gene assessed as microbial susceptibility and deletion of codons 678 and 679 in gyrB mutant gene assessed as microbial susceptibility by agar proportion method; type: functional, organism-based; procedure, shortened: as §3
[19] = test system: Mycobacterium tuberculosis; assay: Antimycobacterial activity against multidrug-resistant Mycobacterium tuberculosis 01-1647 harboring gyrA Ala90Val mutant gene by resazurin microtiter assay; type: functional; procedure, shortened: as §4
[20] = test system: Mycobacterium tuberculosis; assay: Antimycobacterial activity against Mycobacterium tuberculosis 00-0715 harboring gyrA Ala90Val mutant gene by resazurin microtiter assay; type: functional; procedure, shortened: as §4
[21] = test system: Mycobacterium tuberculosis; assay: Antimycobacterial activity against multidrug-resistant Mycobacterium tuberculosis 01-2614 harboring gyrA Asp94Gly mutant gene assessed as microbial susceptibility by agar proportion method; type: functional, organism-based; procedure, shortened: as §3
[22] = test system: Mycobacterium tuberculosis; assay: Antimycobacterial activity against multidrug-resistant Mycobacterium tuberculosis 08-0791 harboring gyrA Ala90Val mutant gene by resazurin microtiter assay; type: functional; procedure, shortened: as §1
[23] = test system: Mycobacterium tuberculosis; assay: Antimycobacterial activity against multidrug-resistant Mycobacterium tuberculosis 08-0790 harboring gyrA Ala90Val mutant gene by resazurin microtiter assay; type: functional; procedure, shortened: as §1
[24] = test system: Mycobacterium tuberculosis; assay: Antimycobacterial activity against Mycobacterium tuberculosis 08-0815 harboring gyrA Thr80Ala and Ala90Gly mutant gene by resazurin microtiter assay; type: functional; procedure, shortened: as §4
[25] = test system: Mycobacterium tuberculosis; assay: Antimycobacterial activity against multidrug-resistant Mycobacterium tuberculosis 02-0319 harboring gyrA Asp94Ala mutant gene assessed as microbial susceptibility by agar proportion method; type: functional, organism-based; procedure, shortened: as §3
[26] = test system: Mycobacterium tuberculosis; assay: Antimycobacterial activity against Mycobacterium tuberculosis 08-0771 harboring gyrA putative promoter mutant gene by resazurin microtiter assay; type: functional; procedure, shortened: as §4
[27] = test system: Mycobacterium tuberculosis; assay: Antimycobacterial activity against Mycobacterium tuberculosis 08-0773 harboring gyrA Pro8Ala mutant gene assessed as microbial susceptibility by agar proportion method; type: functional, organism-based; procedure, shortened: as §3
[28] = test system: Mycobacterium tuberculosis; assay: Antimycobacterial activity against Mycobacterium tuberculosis 08-0815 harboring gyrA Thr80Ala and Ala90Gly mutant gene assessed as microbial susceptibility by agar proportion method; type: functional, organism-based; procedure, shortened: as §3
[29] = test system: Mycobacterium tuberculosis; assay: Antimycobacterial activity against multidrug-resistant Mycobacterium tuberculosis 08-0744 harboring gyrA Asp94Tyr mutant gene assessed as microbial susceptibility by agar proportion method; type: functional, organism-based; procedure, shortened: as §2
[30] = test system: Mycobacterium tuberculosis; assay: Antimycobacterial activity against multidrug-resistant Mycobacterium tuberculosis 08-0821 harboring gyrA Asp94Tyr mutant gene assessed as microbial susceptibility by agar proportion method; type: functional, organism-based; procedure, shortened: as §2
[31] = test system: Mycobacterium tuberculosis; assay: Antimycobacterial activity against multidrug-resistant Mycobacterium tuberculosis 02-2399 harboring gyrA Asp94Tyr mutant gene by resazurin microtiter assay; type: functional; procedure, shortened: as §4
[32] = test system: Mycobacterium tuberculosis; assay: Antimycobacterial activity against multidrug-resistant Mycobacterium tuberculosis 08-0794 harboring gyrA Thr80Ala mutant gene assessed as microbial susceptibility by agar proportion method; type: functional, organism-based; procedure, shortened: as §2
[33] = test system: Mycobacterium tuberculosis; assay: Antimycobacterial activity against multidrug-resistant Mycobacterium tuberculosis 04-0519 harboring gyrA Ala90Val and Asp94Asn mutant gene by resazurin microtiter assay; type: functional; procedure, shortened: as §1
[34] = test system: Mycobacterium tuberculosis; assay: Antimycobacterial activity against multidrug-resistant Mycobacterium tuberculosis 08-0785 harboring gyrA Ala90Val mutant gene assessed as microbial susceptibility by agar proportion method; type: functional, organism-based; procedure, shortened: as §2
[35] = test system: Mycobacterium tuberculosis; assay: Antimycobacterial activity against multidrug-resistant Mycobacterium tuberculosis 99-1914 harboring gyrA Asp94Gly mutant gene by resazurin microtiter assay; type: functional; procedure, shortened: as §1
[36] = test system: Mycobacterium tuberculosis; assay: Antimycobacterial activity against multidrug-resistant Mycobacterium tuberculosis 01-0930 harboring gyrA Ala90Val mutant gene by resazurin microtiter assay; type: functional; procedure, shortened: as §4

| Compound | MIC [1] | Activity [2] | Activity [3] | Activity [4] | MIC [5] | MIC [6] | Activity [7] | MIC [8] | MIC [9] | Activity [10] | Activity [11] | Activity [12] | Activity [13] | Activity [14] | MIC [15] | Activity [16] | MIC [17] | Activity [18] | MIC [19] | MIC [20] | further results |
| --- | --- | --- | --- | --- | --- | --- | --- | --- | --- | --- | --- | --- | --- | --- | --- | --- | --- | --- | --- | --- | --- |
| COc1c(N2CCNC(C)C2)c(F)cc2c(=O)c(C(=O)O)cn(C3CC3)c12 (stereo not drawn) [GATIFLOXACIN] | <=0.062 mg/L | Active | inactive | inactive | ≤ 0.062 µg/mL | 0.125 µg/mL (≈ 0.333 µM) | inactive | 0.25 µg/mL (≈ 0.666 µM) | 1 µg/mL (≈ 2.66 µM) | inactive | Active | inactive | inactive | inactive | 0.25 µg/mL (≈ 0.666 µM) | inactive | ≤ 0.062 µg/mL | inactive | 0.5 µg/mL (≈ 1.33 µM) | 0.5 µg/mL (≈ 1.33 µM) | Activity [21]: inactive; MIC [22]: 0.25 µg/mL (≈ 0.666 µM); MIC [23]: 0.5 µg/mL (≈ 1.33 µM); MIC [24]: <=0.062 mg/L; Activity [25]: inactive; MIC [26]: 0.125 µg/mL (≈ 0.333 µM); Activity [27]: Active; Activity [28]: Active; Activity [29]: inactive; Activity [30]: inactive; MIC [31]: 0.25 µg/mL (≈ 0.666 µM); Activity [32]: Active; MIC [33]: >4 µg/mL; Activity [34]: inactive; MIC [35]: 1 µg/mL (≈ 2.66 µM); MIC [36]: 0.5 µg/mL (≈ 1.33 µM) |
| COc1c(N2C[C@@H]3CCCN[C@@H]3C2)c(F)cc2c(=O)c(C(=O)O)cn(C3CC3)c12 [MOXIFLOXACIN] | <=0.125 mg/L | Active | inactive | inactive | ≤ 0.125 µg/mL | <=0.125 mg/L | inactive | 0.25 µg/mL (≈ 0.623 µM) | 2 µg/mL (≈ 4.98 µM) | inactive | Active | inactive | inactive | inactive | 0.5 µg/mL (≈ 1.25 µM) | inactive | ≤ 0.125 µg/mL | inactive | 0.5 µg/mL (≈ 1.25 µM) | 0.5 µg/mL (≈ 1.25 µM) | Activity [21]: inactive; MIC [22]: 0.5 µg/mL (≈ 1.25 µM); MIC [23]: 1 µg/mL (≈ 2.49 µM); MIC [24]: <=0.125 mg/L; Activity [25]: inactive; MIC [26]: <=0.125 mg/L; Activity [27]: Active; Activity [28]: Active; Activity [29]: inactive; Activity [30]: inactive; MIC [31]: 0.5 µg/mL (≈ 1.25 µM); Activity [32]: Active; MIC [33]: >8 µg/mL; Activity [34]: inactive; MIC [35]: 2 µg/mL (≈ 4.98 µM); MIC [36]: 0.5 µg/mL (≈ 1.25 µM) |
| CC1COc2c(N3CCN(C)CC3)c(F)cc3c(=O)c(C(=O)O)cn1c23 (stereo not drawn) [OFLOXACIN] | 0.5 µg/mL (≈ 1.38 µM) | Active | inactive | inactive | 0.5 µg/mL (≈ 1.38 µM) | 1 µg/mL (≈ 2.77 µM) | inactive | 4 µg/mL (≈ 11.1 µM) | 8 µg/mL (≈ 22.1 µM) | inactive | Active | inactive | inactive | Active | 4 µg/mL (≈ 11.1 µM) | inactive | 0.5 µg/mL (≈ 1.38 µM) | inactive | 4 µg/mL (≈ 11.1 µM) | 4 µg/mL (≈ 11.1 µM) | Activity [21]: inactive; MIC [22]: 4 µg/mL (≈ 11.1 µM); MIC [23]: 4 µg/mL (≈ 11.1 µM); MIC [24]: <=0.25 mg/L; Activity [25]: inactive; MIC [26]: 1 µg/mL (≈ 2.77 µM); Activity [27]: Active; Activity [28]: Active; Activity [29]: inactive; Activity [30]: inactive; MIC [31]: 4 µg/mL (≈ 11.1 µM); Activity [32]: Active; MIC [33]: >32 µg/mL; Activity [34]: inactive; MIC [35]: 8 µg/mL (≈ 22.1 µM); MIC [36]: 4 µg/mL (≈ 11.1 µM) |
